Experiment [1] can be described thus: Her2 expression decrease, cell viability multiplex – SKBR3 breast tumor cells, AlphaScreen, ATP viability, primary screen (AID 461;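 active means Her2 level under about 52% in both replicate screens, with viability over 70% of control, limit read from the data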;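 on Her2 level: lower value means less Her2 protein in the cells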;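 on viability: percent of carrier control wells set as 100% viability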). The conditions noted are these: SKBR3 Her2 protein level, 18-24 h, measured here: SKBR3 viability, ATP luminescence, at 10 µM.
Experiment [2] concerns the target Receptor tyrosine-protein kinase erbB-2 (Homo sapiens) (UniProt P04626). Described as above. The conditions noted are these: 18-24 h, at 10 µM, stronger effect = lower value.
Experiment [3] can be described thus: reduced viability of SK-BR-3 breast cancer cells – cell-based, 24 h, human, pilot screen (AID 572;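 active means viability at or below 10% of carrier control in both of two separate runs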;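 further: compound exposure lasted between 18 and 24 h rather than exactly 24 h; 100% = carrier-treated control wells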). The settings on record: SK-BR-3 viability, CellTiter-Glo luminescence, at 10 µM, stronger effect = lower value. In general terms: ATP-based viability assays read luminescence as a measure of living cells.
Experiment [4] in a line: HUVEC growth inhibition – cell-based, human, primary screen (AID 575;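 active means viability at or below 30% in both replicate assays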;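 further: 100% = median of untreated cell wells with 0.1% DMSO on each plate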). The settings on record: HUVEC proliferation, CellTiter-Glo luminescence, 72 h; at 10 µM; stronger effect = lower value. The essentials:
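Timing: 72 h treatment at 37 °C; material: HUVEC primary cells; technique: CellTiter-Glo luminescence measuring cellular ATP; controls: vehicle and MePR control wells; measure: percent of median DMSO-control luminescence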

Experiment [5] in a line: H69AR cell proliferation blockers – human, duplicate replicates, primary screen (AID 580).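 Further: 100% = mean luminescence of untreated wells and 0% = no signal.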 The settings on record: H69AR lung tumor cells viability, ATP luminescence, 72 h; at 10 µM; stronger effect = lower value.
Experiment [6] can be described thus: MRP1 drug-resistance reversers in H69AR cells – cell-based, doxorubicin co-treatment, pilot screen (AID 601;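 active means viability loss from added drug above about 55%, and viability with drug at most 40%, in both replicates, limit read from the data, passing the limit was not always enough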). The settings on record: CellTiter-Glo, 72 h, at 10 µM; for differential viability (reversal): stronger effect = higher value.
Experiment [7] in a line: yeast transport mutant growth inhibition pilot in 384-well plates, post-Golgi transport modulator project (AID 636; in the data active means inhibition above about 31%). The conditions noted are these: absorbance 615 nm, about 18 h, stronger effect = higher value.
Experiment [8] can be described thus: growth suppression of yeast trafficking mutant, preliminary HTS, modulators of trafficking downstream of Golgi apparatus project, 1536-format plate, OD 615 nm (AID 637; in the data active means inhibition above about 30%). The settings on record: yeast transport mutant growth, absorbance 615 nm, 18 h; stronger effect = higher value.
The mark [9] stands for this setting: H69AR cells + 2 uM doxorubicin, measured here: viability with 2 uM doxorubicin, stronger effect = lower value.
Setting [10] is: H69AR cells, compound alone cytotoxicity.

Active and inactive are the calls of the source.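 How the source made its calls, unless noted: active means viability at or under a set limit in both replicates, limit being median viability minus 3 SD (cut at about 48% in these data, passing the limit was not always enough); inconclusive means at or under the limit in just one replicate; inactive means at or above the limit in both replicates.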

Receptor tyrosine-protein kinase erbB-2 (Homo sapiens), sequence (P04626 whole entry, looked up): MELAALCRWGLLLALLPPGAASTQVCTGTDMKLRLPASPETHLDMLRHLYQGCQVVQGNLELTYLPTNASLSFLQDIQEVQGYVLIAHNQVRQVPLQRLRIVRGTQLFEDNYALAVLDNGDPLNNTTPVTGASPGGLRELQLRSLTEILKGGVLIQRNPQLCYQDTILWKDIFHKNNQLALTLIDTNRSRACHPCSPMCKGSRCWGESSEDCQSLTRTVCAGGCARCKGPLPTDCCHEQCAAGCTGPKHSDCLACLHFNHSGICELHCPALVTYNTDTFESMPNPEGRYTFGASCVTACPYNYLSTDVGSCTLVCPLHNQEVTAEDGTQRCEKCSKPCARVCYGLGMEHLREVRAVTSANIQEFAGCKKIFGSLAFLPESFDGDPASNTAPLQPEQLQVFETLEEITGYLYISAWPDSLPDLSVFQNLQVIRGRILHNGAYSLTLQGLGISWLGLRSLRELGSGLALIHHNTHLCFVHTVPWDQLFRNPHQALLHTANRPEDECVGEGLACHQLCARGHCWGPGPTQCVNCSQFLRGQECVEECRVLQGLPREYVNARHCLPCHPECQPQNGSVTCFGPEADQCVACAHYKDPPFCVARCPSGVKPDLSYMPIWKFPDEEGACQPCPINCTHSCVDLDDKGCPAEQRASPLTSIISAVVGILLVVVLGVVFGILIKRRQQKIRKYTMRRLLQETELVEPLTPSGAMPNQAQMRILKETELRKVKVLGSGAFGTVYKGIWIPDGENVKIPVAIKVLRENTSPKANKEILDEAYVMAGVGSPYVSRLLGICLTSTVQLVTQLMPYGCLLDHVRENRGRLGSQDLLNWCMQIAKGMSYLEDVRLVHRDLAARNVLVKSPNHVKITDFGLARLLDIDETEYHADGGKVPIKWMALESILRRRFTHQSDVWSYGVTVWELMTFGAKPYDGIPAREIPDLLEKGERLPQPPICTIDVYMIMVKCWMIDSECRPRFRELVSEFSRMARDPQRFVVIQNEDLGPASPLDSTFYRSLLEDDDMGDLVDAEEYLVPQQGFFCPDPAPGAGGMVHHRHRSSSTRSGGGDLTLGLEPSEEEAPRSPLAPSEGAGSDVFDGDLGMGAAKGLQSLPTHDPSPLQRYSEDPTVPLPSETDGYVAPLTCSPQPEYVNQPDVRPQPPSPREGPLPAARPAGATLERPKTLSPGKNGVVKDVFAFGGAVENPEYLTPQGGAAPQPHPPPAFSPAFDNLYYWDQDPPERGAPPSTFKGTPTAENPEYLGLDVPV

What is called viability is a read-out of living cells in per cent, often relative to untreated cells. For orientation: inhibition means the change of the read-out against control, counted positive when it falls. For the compound `CCN(Cc1ccccc1)C(c1ccncc1)c1nnnn1C(C)(C)C` (stereo not given), the viability in experiment [1] is 102%; in experiment [3], 102% (inactive); in experiment [4] it was 99.5% (inactive); in experiment [5], 78.6% (inactive); in experiment [6] (setting [9]), 79.1%; in experiment [6] (setting [10]), 78.6%. In experiment [2], the Her2 level is 76% (inactive). Moreover, in experiment [6] (H69AR cells + 2 uM doxorubicin), the differential viability (reversal) is -0.555% (inactive). The inhibition in experiment [7] is -5.73% (inactive); in experiment [8], 4.26% (inactive).
On to `COCCn1c(COc2ccc(Cl)cc2)nnc1SCC(N)=O`, for which the viability is 85.5% in experiment [1]; 85.5% (inactive) in experiment [3]; 98.8% (inactive) in experiment [4]; 109% (inactive) in experiment [5]; 90.8% in experiment [6] (setting [9]); 109% in experiment [6] (setting [10]). Besides, the Her2 level in experiment [2] is 84.5% (inactive). In addition, in experiment [6] (H69AR cells + 2 uM doxorubicin), the differential viability (reversal) was 18.1% (inactive). For the same compound, the inhibition is -5.41% (inactive) in experiment [7] and 2.54% (inactive) in experiment [8].
As for `COC(=O)c1ccc(COc2ncnc3c(Cl)cc(Cl)cc23)o1`, the viability in experiment [1] is 102%; in experiment [3], 102% (inactive); in experiment [4] it was 95.4% (inactive); in experiment [5], 85.9% (inactive); in experiment [6] (setting [9]), 67.4%; in experiment [6] (setting [10]) it was 85.9%. The Her2 level in experiment [2] is 100% (inactive). In addition, in experiment [6] (H69AR cells + 2 uM doxorubicin), the differential viability (reversal) is 18.5% (inactive). Also, the inhibition in experiment [7] is -8.16% (inactive); in experiment [8], -2.73% (inactive).
In the case of `O=C(CSc1nc2ccccc2n1CC(=O)N1CCCC1)Nc1nccs1`, the viability was 106% in experiment [1]; 106% (inactive) in experiment [3]; 98.4% (inactive) in experiment [4]; 95.3% (inactive) in experiment [5]; 78.9% in experiment [6] (setting [9]); 95.3% in experiment [6] (setting [10]). Also, the Her2 level in experiment [2] was 93% (inactive). Also, in experiment [6] (H69AR cells + 2 uM doxorubicin), the differential viability (reversal) was 16.4% (inactive). Further, the inhibition is -0.92% (inactive) in experiment [7] and -6.73% (inactive) in experiment [8].
On to `O=C(C1CCCN(S(=O)(=O)c2cccnc2)C1)N1CCN(c2ccccn2)CC1` (stereo not given), for which the viability in experiment [1] was 93.5%; in experiment [3] it was 93.5% (inactive); in experiment [4], 103% (inactive); in experiment [5], 98.7% (inactive); in experiment [6] (setting [9]), 90.3%; in experiment [6] (setting [10]) it was 98.7%. Also, the Her2 level in experiment [2] is 122% (inactive). Further, the differential viability (reversal) in experiment [6] (H69AR cells + 2 uM doxorubicin) was 8.35% (inactive). The inhibition was 0% (inactive) in experiment [7] and -4% (inactive) in experiment [8].
For `Cc1ccc(S(=O)(=O)Nc2nc3ccccc3nc2NCc2ccco2)cc1`, the viability is 114% in experiment [1]; 114% (inactive) in experiment [3]; 86.7% (inactive) in experiment [4]; 22.5% (active) in experiment [5]; 21.9% in experiment [6] (setting [9]); 22.5% in experiment [6] (setting [10]). For the same compound, the Her2 level in experiment [2] was 93.5% (inactive). Besides, in experiment [6] (H69AR cells + 2 uM doxorubicin), the differential viability (reversal) was 0.645% (inactive). Further, the values for the inhibition in experiment [7] and in experiment [8] were -5.47% (inactive) and -6.51% (inactive), respectively.
`COC(=O)c1ccc(Cl)c(NC(C)=O)c1`: the viability in experiment [1] was 108%; in experiment [3], 108% (inactive); in experiment [4], 70.9% (inactive); in experiment [5], 97.2% (inactive); in experiment [6] (setting [9]), 89.5%; in experiment [6] (setting [10]) it was 97.2%. Besides, in experiment [2], the Her2 level is 99.5% (inactive). Moreover, in experiment [6] (H69AR cells + 2 uM doxorubicin), the differential viability (reversal) is 7.73% (inactive). The inhibition was -1.17% (inactive) in experiment [7] and -0.33% (inactive) in experiment [8].
Turning to `O=C(O)CC1CCCC(c2ccccc2)C1=O` (stereo not given), the viability is 97% in experiment [1]; 97% (inactive) in experiment [3]; 108% (inactive) in experiment [4]; 99.6% (inactive) in experiment [5]; 93% in experiment [6] (setting [9]); 99.6% in experiment [6] (setting [10]). Moreover, the Her2 level in experiment [2] is 110% (inactive). The differential viability (reversal) in experiment [6] (H69AR cells + 2 uM doxorubicin) is 6.58% (inactive). Moreover, the results for the inhibition in experiment [7] and in experiment [8] were -6.4% (inactive) and -9.35% (inactive), respectively.
`O=C(COc1ccccc1)NCCSCc1ccco1`: the viability was 109% in experiment [1]; 109% (inactive) in experiment [3]; 104% (inactive) in experiment [4]; 89.3% (inactive) in experiment [5]; 79.4% in experiment [6] (setting [9]); 89.3% in experiment [6] (setting [10]). For the same compound, in experiment [2], the Her2 level was 98.5% (inactive). In experiment [6] (H69AR cells + 2 uM doxorubicin), the differential viability (reversal) was 9.83% (inactive). For the same compound, the values for the inhibition in experiment [7] and in experiment [8] were -6.49% (inactive) and -5.67% (inactive), respectively.
For `CN(C)c1ccc(CNC2CC(C)(C)NC(C)(C)C2)cc1`, the viability is 91% in experiment [1]; 91% (inactive) in experiment [3]; 94.2% (inactive) in experiment [4]; 98.9% (inactive) in experiment [5]; 91.3% in experiment [6] (setting [9]); 98.9% in experiment [6] (setting [10]). The Her2 level in experiment [2] was 112% (inactive). Moreover, the differential viability (reversal) in experiment [6] (H69AR cells + 2 uM doxorubicin) is 7.67% (inactive). Moreover, the inhibition in experiment [7] was -7.5% (inactive); in experiment [8], -6.07% (inactive).
For `Cc1[nH]c(=O)[nH]c(=O)c1S(=O)(=O)N(C)Cc1ccccc1`, the viability in experiment [1] was 108%; in experiment [3] it was 108% (inactive); in experiment [4], 96.2% (inactive); in experiment [5], 105% (inactive); in experiment [6] (setting [9]), 92.5%; in experiment [6] (setting [10]), 105%. Further, in experiment [2], the Her2 level is 106% (inactive). For the same compound, the differential viability (reversal) in experiment [6] (H69AR cells + 2 uM doxorubicin) is 12.3% (inactive). The inhibition in experiment [7] was -0.66% (inactive); in experiment [8], -4.6% (inactive).
Take `COc1cc(C(=O)N2CCC(NC(=O)C(Cc3ccc(C)cc3)NC(C)=O)CC2)cc(OC)c1OC` (stereo not given): the viability is 92% in experiment [1]; 92% (inactive) in experiment [3]; 97.8% (inactive) in experiment [4]; 98% (inactive) in experiment [5]; 90.3% in experiment [6] (setting [9]); 98% in experiment [6] (setting [10]). Also, in experiment [2], the Her2 level is 86% (inactive). Also, the differential viability (reversal) in experiment [6] (H69AR cells + 2 uM doxorubicin) is 7.71% (inactive). The inhibition in experiment [7] is -2.84% (inactive); in experiment [8], 0.16% (inactive).
For `CCCCOCCCNC(=O)c1ccccc1OCC`, the viability in experiment [1] is 89%; in experiment [3] it was 89% (inactive); in experiment [4], 108% (inactive); in experiment [5], 87.8% (inactive); in experiment [6] (setting [9]) it was 78.2%; in experiment [6] (setting [10]) it was 87.8%. In experiment [2], the Her2 level was 88.5% (inactive). Also, in experiment [6] (H69AR cells + 2 uM doxorubicin), the differential viability (reversal) is 9.53% (inactive). The inhibition in experiment [7] was -3.72% (inactive); in experiment [8], -4.67% (inactive).
Take `Cc1ccc(NC(=O)CSc2nnc(CSc3nc(C)cc(C)n3)n2Cc2ccco2)c(C)c1`: the viability in experiment [1] is 88%; in experiment [3] it was 88% (inactive); in experiment [4] it was 96.9% (inactive); in experiment [5], 80.8% (inactive); in experiment [6] (setting [9]) it was 64.7%; in experiment [6] (setting [10]), 80.8%. Moreover, the Her2 level in experiment [2] is 96% (inactive). Besides, the differential viability (reversal) in experiment [6] (H69AR cells + 2 uM doxorubicin) is 16.1% (inactive). The inhibition in experiment [7] is 0.8% (inactive); in experiment [8] it was -6.72% (inactive).
